Measurements taken from ChEMBL document CHEMBL3045710, “Antifungal activity of 4'-(2,6,6-Trimethyl-2-cyclohexen-1-yl)-3'-butene-2'-ketoxime N-O-alkyl ethers” (2010).
Converted amounts (≈) assume the structure as drawn. The source made the active and inactive calls. No cut-off for these calls is given here.

Columns and labels:
[1] = system: Athelia rolfsii; assay: Antifungal activity against Athelia rolfsii assessed as growth inhibition at 28 degC; type: functional; settings: Agroathelia rolfsii; read-out: ED50 (the source's name)
Summary of the method: (§1)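 Poisoned food technique on PDA: compound in acetone added to medium at 1000, 500, 250, 125, 100, 50, 25 and 10 μg/mL (final in medium). Acetone 1 mL serves as the control. A 5 mm mycelial disk from a 2-week-old colony is placed centrally. Plates are incubated at 28 °C until control growth is nearly complete. Colony diameter is measured and %inhibition = (C−T)/C×100, four replicates. ED50 is obtained by probit analysis of Abbott-corrected inhibition.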

[2] = system: Sclerotinia sclerotiorum; assay: Antifungal activity against Sclerotinia sclerotiorum assessed as growth inhibition at 28 degC; type: functional; settings: read-out: ED50 (the source's name); summary of the method: as §1
[3] = system: Macrophomina phaseolina; assay: Antifungal activity against Macrophomina phaseolina assessed as growth inhibition at 28 degC; type: functional; settings: read-out: ED50 (the source's name); summary of the method: as §1
[4] = system: Macrophomina phaseolina; assay: Antifungal activity against Rhizoctonia bataticola assessed as growth inhibition at 28 degC; type: functional; settings: read-out: ED50 (the source's name); summary of the method: as §1
[5] = system: Sclerotinia sclerotiorum; assay: Antifungal activity against Sclerotinia sclerotiorum infected pea plants assessed as healthy plants at 0.364 mL of ai/150cm'3 measured after 21 days; type: functional
Summary of the method: (§2)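 S. sclerotiorum inoculum was grown in potato dextrose broth at 27 °C for 7 days, then in water at 20 °C for 3-4 weeks, then homogenized, filtered and sonicated. It was mixed into sieved, autoclaved compost soil and held about 25 °C for 5-7 days. Fungicide was incorporated and soil was bagged 7 days. Pea was transplanted. Symptomless plants were scored at 7, 14 and 21 days (20 plants/treatment, six trials), arcsine-square-root transformed, repeated-measures ANOVA.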

[6] = system: Sclerotinia sclerotiorum; assay: Antifungal activity against Sclerotinia sclerotiorum infected pea plants assessed as healthy plants at 0.364 mL of ai/150cm'3 measured after 14 days; type: functional; summary of the method: as §2
[7] = system: Sclerotinia sclerotiorum; assay: Antifungal activity against Sclerotinia sclerotiorum infected pea plants assessed as prevention of water soaked spots at 5 % aqueous emulsion measured on day 21; type: functional, organism-based
Summary of the method: (§3)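 Greenhouse pea assay: S. sclerotiorum inoculum grown in potato dextrose broth, homogenized and mixed into autoclaved, sieved composted soil, then incubated 5-7 days at ~25 °C. Formulated compound is applied as 1 or 5% aqueous emulsion at 5.0 mL per 150 cm3 soil and held 7 days in sealed bags. Symptoms (water-soaked spots) and symptomless plants are scored 7, 14 and 21 days after transplanting, 20 plants per treatment.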

[8] = system: Sclerotinia sclerotiorum; assay: Antifungal activity against Sclerotinia sclerotiorum infected pea plants assessed as healthy plants at 5 % aqueous emulsion measured on day 21; type: functional; summary of the method: as §3
[9] = system: Sclerotinia sclerotiorum; assay: Antifungal activity against Sclerotinia sclerotiorum infected pea plants assessed as healthy plants at 1 % aqueous emulsion measured on day 21; type: functional; summary of the method: as §3
[10] = system: Sclerotinia sclerotiorum; assay: Antifungal activity against Sclerotinia sclerotiorum infected pea plants assessed as healthy plants at 1 % aqueous emulsion measured on day 7; type: functional; summary of the method: as §3

SMILES	EC50 [1] [µg/mL]	EC50 [2] [µg/mL]	EC50 [3] [µg/mL]	EC50 [4] [µg/mL]	Activity [5] [%]	Activity [6] [%]	Activity [7]	Activity [8] [%]	Activity [9] [%]	Activity [10] [%]
CCCO/N=C(C)/C=C/C1C(C)=CCCC1(C)C (configuration not stated)	101 (≈ 406 µM)	257 (≈ 1030 µM)	181 (≈ 727 µM)	32.4 (≈ 130 µM)						
CCCCO/N=C(C)\C=C\C1C(C)=CCCC1(C)C (configuration not stated)	88.9 (≈ 337 µM)	164 (≈ 621 µM)	174 (≈ 660 µM)	114 (≈ 431 µM)						
CCCO/N=C(C)\C=C\C1C(C)=CCCC1(C)C (configuration not stated)	132 (≈ 530 µM)	220 (≈ 881 µM)	236 (≈ 945 µM)	157 (≈ 629 µM)						
CCCCCCCCCCO/N=C(C)/C=C/C1C(C)=CCCC1(C)C (configuration not stated)	842 (≈ 2420 µM)	681 (≈ 1960 µM)	957 (≈ 2750 µM)	1940 (≈ 5590 µM)						
COC(=O)Nc1nc2ccccc2[nH]1 [CARBENDAZIM]					75	80				
CCCCCCO/N=C(C)/C=C/C1C(C)=CCCC1(C)C (configuration not stated)	573 (≈ 1970 µM)	428 (≈ 1470 µM)	751 (≈ 2580 µM)	895 (≈ 3070 µM)						
CO/N=C(C)/C=C/C1C(C)=CCCC1(C)C (configuration not stated)	238 (≈ 1070 µM)	442 (≈ 2000 µM)	307 (≈ 1380 µM)	388 (≈ 1750 µM)						
CCCCO/N=C(C)/C=C/C1C(C)=CCCC1(C)C (configuration not stated)	113 (≈ 430 µM)	107 (≈ 408 µM)	101 (≈ 382 µM)	67.9 (≈ 258 µM)						
CC1=CCCC(C)(C)C1/C=C/C(C)=N/OCCC(C)C (configuration not stated)	257 (≈ 927 µM)	273 (≈ 986 µM)	666 (≈ 2400 µM)	723 (≈ 2600 µM)						
CCCCCCCO/N=C(C)/C=C/C1C(C)=CCCC1(C)C (configuration not stated)	975 (≈ 3190 µM)	392 (≈ 1280 µM)	717 (≈ 2350 µM)	919 (≈ 3010 µM)						
CCCCCO/N=C(C)/C=C/C1C(C)=CCCC1(C)C (configuration not stated)	43.6 (≈ 157 µM)	32.7 (≈ 118 µM)	94.8 (≈ 342 µM)	39.2 (≈ 141 µM)						
CCO/N=C(C)\C=C\C1C(C)=CCCC1(C)C (configuration not stated)	415 (≈ 1760 µM)	261 (≈ 1110 µM)	394 (≈ 1670 µM)	246 (≈ 1050 µM)						
CCCCCCCCO/N=C(C)/C=C/C1C(C)=CCCC1(C)C (configuration not stated)	1040 (≈ 3250 µM)	837 (≈ 2620 µM)	824 (≈ 2580 µM)	1090 (≈ 3430 µM)						
CC1=CCCC(C)(C)C1/C=C/C(C)=N/OC(C)C (configuration not stated)	35.5 (≈ 142 µM)	182 (≈ 729 µM)	126 (≈ 505 µM)	56.6 (≈ 227 µM)						
CCCCCCCCCCO/N=C(C)\C=C\C1C(C)=CCCC1(C)C (configuration not stated)	1110 (≈ 3190 µM)	477 (≈ 1370 µM)	1760 (≈ 5060 µM)	2060 (≈ 5920 µM)						
CCO/N=C(C)/C=C/C1C(C)=CCCC1(C)C (configuration not stated)	410 (≈ 1740 µM)	295 (≈ 1250 µM)	732 (≈ 3110 µM)	393 (≈ 1670 µM)						
CCCCCCCCO/N=C(C)\C=C\C1C(C)=CCCC1(C)C (configuration not stated)	1360 (≈ 4250 µM)	584 (≈ 1830 µM)	1110 (≈ 3470 µM)	1610 (≈ 5050 µM)						
CO/N=C(C)\C=C\C1C(C)=CCCC1(C)C (configuration not stated)	259 (≈ 1170 µM)	517 (≈ 2340 µM)	311 (≈ 1400 µM)	413 (≈ 1870 µM)						
CCCCCCCO/N=C(C)\C=C\C1C(C)=CCCC1(C)C (configuration not stated)	956 (≈ 3130 µM)	419 (≈ 1370 µM)	1090 (≈ 3570 µM)	566 (≈ 1850 µM)						
CC1=CCCC(C)(C)C1/C=C/C(C)=N\OC(C)C (configuration not stated)	129 (≈ 517 µM)	190 (≈ 764 µM)	198 (≈ 794 µM)	116 (≈ 467 µM)						
CC1=CCCC(C)(C)C1/C=C/C(C)=N/OCC(C)C (configuration not stated)	45.2 (≈ 172 µM)	94.1 (≈ 357 µM)	103 (≈ 391 µM)	50.6 (≈ 192 µM)						
CC1=CCCC(C)(C)C1/C=C/C(C)=N\OCC(C)C (configuration not stated)	47.6 (≈ 181 µM)	79 (≈ 300 µM)	101 (≈ 383 µM)	58.7 (≈ 223 µM)						
CCCCCO/N=C(C)\C=C\C1C(C)=CCCC1(C)C (configuration not stated)	41.6 (≈ 150 µM)	21.4 (≈ 77.1 µM)	31.1 (≈ 112 µM)	57.6 (≈ 207 µM)			Active	>90	40	65
CCCCCCO/N=C(C)\C=C\C1C(C)=CCCC1(C)C (configuration not stated)	912 (≈ 3130 µM)	244 (≈ 837 µM)	963 (≈ 3300 µM)	327 (≈ 1120 µM)						
CC1=CCCC(C)(C)C1/C=C/C(C)=N\OCCC(C)C (configuration not stated)	367 (≈ 1320 µM)	375 (≈ 1350 µM)	625 (≈ 2250 µM)	125 (≈ 452 µM)						
